Assay [1] deals with T1, Angiotensin II receptor (AT-1) type-1 (Rattus norvegicus, UniProt P29089+P25095).
T1 sequence (P29089 whole entry): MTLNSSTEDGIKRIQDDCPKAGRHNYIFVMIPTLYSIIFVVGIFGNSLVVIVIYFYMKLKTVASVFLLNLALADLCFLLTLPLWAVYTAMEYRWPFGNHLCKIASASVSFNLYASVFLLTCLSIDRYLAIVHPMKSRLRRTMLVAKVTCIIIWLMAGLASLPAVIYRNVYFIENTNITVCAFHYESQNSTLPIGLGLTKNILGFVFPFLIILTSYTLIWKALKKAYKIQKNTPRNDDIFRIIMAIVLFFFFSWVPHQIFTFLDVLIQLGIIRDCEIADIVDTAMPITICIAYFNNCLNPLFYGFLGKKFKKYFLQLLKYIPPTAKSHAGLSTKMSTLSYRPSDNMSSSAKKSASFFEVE
T1 sequence (P25095 whole entry): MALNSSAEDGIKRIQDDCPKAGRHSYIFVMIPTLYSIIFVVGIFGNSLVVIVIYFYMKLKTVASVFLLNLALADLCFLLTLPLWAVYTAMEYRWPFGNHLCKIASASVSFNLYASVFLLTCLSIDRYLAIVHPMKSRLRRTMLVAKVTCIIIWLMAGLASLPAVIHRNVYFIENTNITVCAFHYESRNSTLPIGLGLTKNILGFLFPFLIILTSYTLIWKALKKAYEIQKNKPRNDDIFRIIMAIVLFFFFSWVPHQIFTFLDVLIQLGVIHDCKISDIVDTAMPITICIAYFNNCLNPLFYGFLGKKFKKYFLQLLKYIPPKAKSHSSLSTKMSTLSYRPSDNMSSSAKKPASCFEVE
Kind of assay: In vitro binding affinity to the angiotensin II receptor, type 1 in rat liver. In short, it runs like this: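 Buffer: 50 mM NaH2PO4 pH 7.1 with 100 μM bacitracin, 0.2% BSA, 100 mM NaCl, 10 mM MgCl2, 1 mM EGTA. Incubated 1 h at 25 °C, then filtered, and filters counted. IC50 from weighted nonlinear regression to the mass action equation.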

Another assay is filed under the species Oryctolagus cuniculus. Kind of assay: Agonist efficacy assessed from contractile responses on rabbit aorta (AT1). It counts as functional. In short, it runs like this:
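Rabbit thoracic aortic rings held in 20-mL baths of Krebs-bicarbonate at 37 °C, gassed with 5% CO2 in oxygen. Resting tension 4.0 g, 90-min equilibration. Peptides added cumulatively until maximal response. EC50 read graphically from the curves as the concentration giving 50% of maximal contraction.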

*1 amine or outer side, *2 acyl side, *3 side chain or, on linkers, in order; H or OH if unused. Where a SMILES comes first, the peptide text is derived from it. Bridges are numbered along the chain shown (N, C = ends). Roman numbers before positions name the chains, in order. [ ]: non-standard residue; d: D form. Pro(4R-SH) = O=C([C@@H]1C[C@@H](S[*:3])CN1[*:1])[*:2]; Pro(4S-SH) = O=C([C@@H]1C[C@H](S[*:3])CN1[*:1])[*:2]; hCys = N[C@@H](CCS)C(=O)O; Orn = NCCC[C@H](N)C(=O)O; Sar = CNCC(=O)O

This note sets out measurements from ChEMBL document CHEMBL1126724, “Multiple binding modes for the receptor-bound conformations of cyclic AII agonists” (J Med Chem, 1993).

Compound `CNCC(=O)N[C@@H](CCCN=C(N)N)C(=O)N[C@H]1CSSC[C@@H](C(=O)N[C@@H](Cc2c[nH]cn2)C(=O)N2CCC[C@H]2C(=O)N[C@@H](Cc2ccccc2)C(=O)O)NC(=O)[C@H](Cc2ccc(O)cc2)NC1=O` (H-[Sar]RCYCHPF-OH; disulfide 3-5) registered a 50% inhibitory concentration (IC50) in assay [1] of 7.6 nM. In other words, the single-digit nanomolar range. Compound `CNCC(=O)N[C@@H](CCCN=C(N)N)C(=O)N1C[C@H]2C[C@H]1C(=O)N[C@@H](Cc1ccc(O)cc1)C(=O)N[C@H](C(=O)N[C@@H](Cc1c[nH]cn1)C(=O)N1CCC[C@H]1C(=O)N[C@@H](Cc1ccccc1)C(=O)O)CCSS2` (H-[Sar]R[Pro(4R-SH)]Y[hCys]HPF-OH; disulfide 3-5) displayed a 50% inhibitory concentration (IC50) in assay [1] of 29 nM. This compound had an EC50 in the assay filed under Oryctolagus cuniculus of 700 nM. The matching figures for `CNCC(=O)N[C@@H](CCCN=C(N)N)C(=O)N1C[C@@H]2C[C@H]1C(=O)N[C@@H](Cc1ccc(O)cc1)C(=O)N[C@H](C(=O)N[C@@H](Cc1c[nH]cn1)C(=O)N1CCC[C@H]1C(=O)N[C@@H](Cc1ccccc1)C(=O)O)CCSS2` (H-[Sar]R[Pro(4S-SH)]Y[hCys]HPF-OH; disulfide 3-5): 510 nM and 440 nM.

As for `CC[C@H](C)[C@H](NC(=O)[C@H](Cc1ccc(O)cc1)NC(=O)[C@@H](NC(=O)[C@@H](N)CCCN=C(N)N)C(C)C)C(=O)N[C@@H](Cc1c[nH]cn1)C(=O)N1CCC[C@H]1C(=O)N[C@@H](Cc1ccccc1)C(=O)O` [ANGIOTENSIN III], in assay [1], the concentration for half-maximal inhibition (IC50) was determined as 5.57 nM. In the assay listed under Oryctolagus cuniculus, this compound returned a concentration giving a half-maximal response (EC50) of 32 nM. `CNCC(=O)N[C@@H](CCCNC(=N)N)C(=O)N[C@H]1CCSSCC[C@@H](C(=O)N[C@@H](Cc2cnc[nH]2)C(=O)N2CCC[C@H]2C(=O)N[C@@H](Cc2ccccc2)C(=O)O)NC(=O)[C@H](Cc2ccc(O)cc2)NC1=O` (H-[Sar]R[hCys]Y[hCys]HPF-OH; disulfide 3-5) showed a half-maximal inhibitory concentration (IC50) in assay [1] of 1.3 nM. The same measure, in the same setting: as for `CNCC(=O)N[C@@H](CCCN=C(N)N)C(=O)N[C@H]1CSSC[C@@H](C(=O)N[C@@H](Cc2ccccc2)C(=O)O)NC(=O)[C@H](Cc2c[nH]cn2)NC(=O)[C@H](C(C)C)NC(=O)[C@H](Cc2ccc(O)cc2)NC1=O` (H-[Sar]RCYVHCF-OH; disulfide 3-7), the figure is 1230 nM. The same measure, in the same setting: as for `CNCC(=O)N[C@@H](CCCN=C(N)N)C(=O)N1C[C@H]2C[C@H]1C(=O)N[C@@H](Cc1ccc(O)cc1)C(=O)N[C@H](C(=O)N[C@@H](Cc1c[nH]cn1)C(=O)N1CCC[C@H]1C(=O)N[C@@H](Cc1ccccc1)C(=O)O)CSS2` (H-[Sar]R[Pro(4R-SH)]YCHPF-OH; disulfide 3-5), the figure is 87 nM; as for `CNCC(=O)N[C@@H](CCCN=C(N)N)C(=O)N[C@H](C(=O)N[C@@H](Cc1ccc(O)cc1)C(=O)N[C@H]1CSSC[C@@H](C(=O)O)NC(=O)[C@@H]2CCCN2C(=O)[C@H](Cc2c[nH]cn2)NC1=O)C(C)C` (H-[Sar]RVYCHPC-OH; disulfide 5-8), 1200 nM. The compound `CNCC(=O)N[C@@H](CCCN=C(N)N)C(=O)N[C@H]1CC(=O)NCCCC[C@@H](C(=O)N[C@@H](Cc2c[nH]cn2)C(=O)N2CCC[C@H]2C(=O)N[C@@H](Cc2ccccc2)C(=O)O)NC(=O)[C@H](Cc2ccc(O)cc2)NC1=O` (H-[Sar]RDYKHPF-OH; lactam 3-5) yielded a concentration for half-maximal inhibition (IC50) in assay [1] of 12 nM. The concentration giving a half-maximal response (EC50) in the assay filed under Oryctolagus cuniculus was 53 nM. In assay [1], `CNCC(=O)N[C@@H](CCCN=C(N)N)C(=O)N[C@H]1CCC(=O)NCCCC[C@@H](C(=O)N[C@@H](Cc2c[nH]cn2)C(=O)N2CCC[C@H]2C(=O)N[C@@H](Cc2ccccc2)C(=O)O)NC(=O)[C@H](Cc2ccc(O)cc2)NC1=O` (H-[Sar]REYKHPF-OH; lactam 3-5) came in with an IC50 of 89 nM. Turning to `CNCC(=O)N[C@@H](CCCN=C(N)N)C(=O)N[C@H]1CCSS[C@@H]2C[C@@H](C(=O)N[C@@H](Cc3c[nH]cn3)C(=O)N3CCC[C@H]3C(=O)N[C@@H](Cc3ccccc3)C(=O)O)N(C2)C(=O)[C@H](Cc2ccc(O)cc2)NC1=O` (H-[Sar]R[hCys]Y[Pro(4R-SH)]HPF-OH; disulfide 3-5), the concentration for half-maximal inhibition (IC50) in assay [1] is listed as 1.3 nM. Besides, the EC50 in the assay filed under Oryctolagus cuniculus came out at 13 nM. For H-DRVYIHPFHL-OH, in that order: 300 nM and over 10000 nM. Turning to `CNCC(=O)N[C@@H](CCCN=C(N)N)C(=O)N[C@H]1CCSSCC[C@@H](C(=O)N[C@@H](Cc2c[nH]cn2)C(=O)N2CCC[C@H]2C(=O)N[C@@H](Cc2ccccc2)C(=O)O)NC(=O)[C@H](Cc2ccc(O)cc2)NC1=O` (H-[Sar]R[hCys]Y[hCys]HPF-OH; disulfide 3-5), the concentration for a half-maximal effect (EC50) in the assay filed under Oryctolagus cuniculus was 3.2 nM. The compound `CNCC(=O)N[C@@H](CCCN=C(N)N)C(=O)N[C@H]1CSSCC[C@@H](C(=O)N[C@@H](Cc2c[nH]cn2)C(=O)N2CCC[C@H]2C(=O)N[C@@H](Cc2ccccc2)C(=O)O)NC(=O)[C@H](Cc2ccc(O)cc2)NC1=O` (H-[Sar]RCY[hCys]HPF-OH; disulfide 3-5) returned an IC50 in assay [1] of 2.6 nM. This lies in the single-digit nanomolar range. On to `CNCC(=O)N[C@@H](CCCN=C(N)N)C(=O)N[C@H]1CCSS[C@H]2C[C@@H](C(=O)N[C@@H](Cc3c[nH]cn3)C(=O)N3CCC[C@H]3C(=O)N[C@@H](Cc3ccccc3)C(=O)O)N(C2)C(=O)[C@H](Cc2ccc(O)cc2)NC1=O` (H-[Sar]R[hCys]Y[Pro(4S-SH)]HPF-OH; disulfide 3-5), for which the IC50 in assay [1] is given as 110 nM. This compound also yielded an EC50 in the assay filed under Oryctolagus cuniculus of 690 nM. `CNCC(=O)N[C@@H](CCCN=C(N)N)C(=O)N[C@H]1CSS[C@H]2C[C@@H](C(=O)N[C@@H](Cc3c[nH]cn3)C(=O)N3CCC[C@H]3C(=O)N[C@@H](Cc3ccccc3)C(=O)O)N(C2)C(=O)[C@H](Cc2ccc(O)cc2)NC1=O` (H-[Sar]RCY[Pro(4S-SH)]HPF-OH; disulfide 3-5) had a half-inhibitory concentration (IC50) in assay [1] of 62 nM. This lies in the double-digit nanomolar range. With `CNCC(=O)N[C@@H](CCCN=C(N)N)C(=O)N1C[C@@H]2C[C@H]1C(=O)N[C@@H](Cc1ccc(O)cc1)C(=O)N[C@H](C(=O)N[C@@H](Cc1c[nH]cn1)C(=O)N1CCC[C@H]1C(=O)N[C@@H](Cc1ccccc1)C(=O)O)CSSC[C@H](C(=O)N[C@H](Cc1c[nH]cn1)C(=O)N1CCC[C@@H]1C(=O)N[C@H](Cc1ccccc1)C(=O)O)NC(=O)[C@@H](Cc1ccc(O)cc1)NC(=O)[C@H]1C[C@H](CN1C(=O)[C@@H](CCCN=C(N)N)NC(=O)CNC)SS2`, the half-maximal inhibitory concentration (IC50) in assay [1] was found to be 190 nM. The EC50 in the assay filed under Oryctolagus cuniculus is 460 nM. In turn, `CNCC(=O)N[C@@H](CCCN=C(N)N)C(=O)N[C@H]1CSSC[C@@H](C(=O)N[C@@H](Cc2c[nH]cn2)C(=O)N2CCC[C@H]2C(=O)N[C@@H](Cc2ccccc2)C(=O)O)NC(=O)[C@H](Cc2ccc(O)cc2)NC(=O)[C@@H](NC(=O)[C@H](CCCN=C(N)N)NC(=O)CNC)CSSC[C@@H](C(=O)N[C@@H](Cc2c[nH]cn2)C(=O)N2CCC[C@H]2C(=O)N[C@@H](Cc2ccccc2)C(=O)O)NC(=O)[C@H](Cc2ccc(O)cc2)NC1=O` (I: H-[Sar]RCYCHPF-OH / II: H-[Sar]RCYCHPF-OH; disulfide I:3-II:5, I:5-II:3) returned an IC50 in assay [1] of 28 nM. Turning to `CC[C@H](C)[C@H](NC(=O)[C@H](Cc1ccc(O)cc1)NC(=O)[C@@H](NC(=O)[C@H](CCCNC(=N)N)NC(=O)[C@@H](N)CC(=O)O)C(C)C)C(=O)N[C@@H](Cc1cnc[nH]1)C(=O)N1CCC[C@H]1C(=O)N[C@@H](Cc1ccccc1)C(=O)O` [ANGIOTENSIN II], the EC50 in the assay listed under Oryctolagus cuniculus is 2.5 nM. In assay [1], `CNCC(=O)N[C@@H](CCCN=C(N)N)C(=O)N1C[C@@H]2C[C@H]1C(=O)N[C@@H](Cc1ccc(O)cc1)C(=O)N[C@H](C(=O)N[C@@H](Cc1c[nH]cn1)C(=O)N1CCC[C@H]1C(=O)N[C@@H](Cc1ccccc1)C(=O)O)CSS[C@H]1C[C@@H](C(=O)N[C@@H](Cc3ccc(O)cc3)C(=O)N[C@H](C(=O)N[C@@H](Cc3c[nH]cn3)C(=O)N3CCC[C@H]3C(=O)N[C@@H](Cc3ccccc3)C(=O)O)CSS2)N(C(=O)[C@H](CCCN=C(N)N)NC(=O)CNC)C1` (I: H-[Sar]R[Pro(4S-SH)]YCHPF-OH / II: H-[Sar]R[Pro(4S-SH)]YCHPF-OH; disulfide I:3-II:5, I:5-II:3) came in with an IC50 of 110 nM. In the assay filed under Oryctolagus cuniculus, this compound had a concentration for a half-maximal effect (EC50) of 870 nM.

Regarding `CNCC(=O)N[C@@H](CCCN=C(N)N)C(=O)N[C@H]1CC(=O)NCCC[C@@H](C(=O)N[C@@H](Cc2c[nH]cn2)C(=O)N2CCC[C@H]2C(=O)N[C@@H](Cc2ccccc2)C(=O)O)NC(=O)[C@H](Cc2ccc(O)cc2)NC1=O` (H-[Sar]RDY[Orn]HPF-OH; lactam 3-5), in assay [1], the IC50 was found to be 683 nM. This lies in the sub-micromolar range. Still for that read-out and setting: as for `CNCC(=O)N[C@@H](CCCN=C(N)N)C(=O)N[C@H]1CSSC[C@@H](C(=O)O)NC(=O)[C@@H]2CCCN2C(=O)[C@H](Cc2c[nH]cn2)NC(=O)[C@H](C(C)C)NC(=O)[C@H](Cc2ccc(O)cc2)NC1=O` (H-[Sar]RCYVHPC-OH; disulfide 3-8), the figure is 520 nM.

A word on the IC50: it is the concentration that inhibits the measured activity by half. What is called EC50 is the midpoint of the concentration-response curve.
